Test results reported in PMC12062833 (RSC Medicinal Chemistry, 2025).
Values after ≈ are worked out from the molar mass of the structure shown.

What was measured:
[1] = system: Klebsiella pneumoniae (ATCC 27736); experiment: Antibacterial MIC, macrodilution method, K. pneumoniae; format: cell-based; conditions: ATCC27736, read-out: MIC K. pneumoniae
How it was run: (§1)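 CLSI M07-A9 tube macrodilution. Strains were grown overnight on nutrient agar at 37 °C, and colonies were suspended in Mueller-Hinton broth. Inoculum was 1 × 10^6 per mL (5 × 10^5 per mL in test). DMSO stock was 5120 μg/mL. Final concentrations were 256 to […] in 2 mL. Tubes were incubated at 37 °C for 16–20 h. Controls were inoculum with and without 1% DMSO, and broth alone.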

[2] = system: HL-60 acute myeloid leukemia cells; experiment: Antiproliferative assay; format: cell-based; conditions: Homo sapiens, HL-60, 72 h, read-out: IC50 HL-60
How it was run: (§2)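 Adherent lines were seeded at 500 (Capan-1), 1000 (LN-229, HCT-116) or 1500 (NCI-H460) cells/well and dosed after overnight incubation. Suspension lines were seeded at 2500 (HL-60, K-562, Z-138) or 5500 (DND-41) cells/well directly onto compound. Seven 5-fold concentrations ran from 100 to 0.006 μM for 72 h. Viability was read as MTS absorbance at 490 nm after 3 h, and IC50 was derived from OD values. Two independent experiments.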

[3] = system: Capan-1 pancreatic adenocarcinoma cells; experiment: Antiproliferative assay; format: cell-based; conditions: Homo sapiens, CAPAN-1, 72 h, read-out: IC50 Capan-1
How it was run: as §2

[4] = system: K-562 chronic myeloid leukemia cells; experiment: Antiproliferative assay; format: cell-based; conditions: Homo sapiens, K562, 72 h, read-out: IC50 K-562
How it was run: as §2

[5] = system: LN-229 glioblastoma cells; experiment: Antiproliferative assay; format: cell-based; conditions: Homo sapiens, LN-229, 72 h, read-out: IC50 LN-229
How it was run: as §2

[6] = system: Staphylococcus aureus (ATCC 25923); experiment: Antibacterial MIC, macrodilution method, S. aureus; format: cell-based; conditions: ATCC25923, read-out: MIC S. aureus
How it was run: as §1

[7] = system: NCI-H460 non-small cell lung cancer cells; experiment: Antiproliferative assay; format: cell-based; conditions: Homo sapiens, NCI-H460, 72 h, read-out: IC50 NCI-H460
How it was run: as §2

[8] = system: Escherichia coli (ATCC 25922); experiment: Antibacterial MIC, macrodilution method, E. coli; format: cell-based; conditions: ATCC25922, read-out: MIC E. coli
How it was run: as §1

[9] = system: Pseudomonas aeruginosa (ATCC 9027); experiment: Antibacterial MIC, macrodilution method, P. aeruginosa; format: cell-based; conditions: ATCC9027, read-out: MIC P. aeruginosa
How it was run: as §1

[10] = system: HCT-116 colon carcinoma cells; experiment: Antiproliferative assay; format: cell-based; conditions: Homo sapiens, HCT-116, 72 h, read-out: IC50 HCT-116
How it was run: as §2

salmon sperm DNA = experiment: Fluorescent intercalator displacement; format: binding; conditions: tested at 250, 100 and 40 μM; result in words
How it was run: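 Competitive fluorescence-polarization displacement. Acridine orange (50 nM) and salmon sperm DNA (6 μg/mL) were mixed with test compound at 250, 100 or 40 μM in HEN buffer (10 mM HEPES pH 7.5, 1 mM EDTA, 100 mM NaCl). Mixtures stood 20 min in the dark. mP was normalized to the DMSO control, with mitoxantrone (10 μM) as positive control.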

[11] = system: eight human tumor cell lines; experiment: Antiproliferative assay, span over the panel of tumor cell lines; format: cell-based; conditions: 72 h, read-out: IC50 range across tested tumor cell lines
How it was run: as §2

MIC [1] | IC50 [2] | IC50 [3] | IC50 [4] | IC50 [5] | MIC [6] | IC50 [7] | MIC [8] | MIC [9] | IC50 [10] | DNA intercalation (acridine orange displacement, fluorescence polarization) (salmon sperm DNA) | IC50 [11] | SMILES
> 256 mg/L | 29.2 ± 2.2 µM | 25.1 ± 3.7 µM | 8.7 ± 1.1 µM | 44 ± 0.8 µM | > 256 mg/L | 41.3 ± 3.7 µM | 256 mg/L (≈ 744 µM) | > 256 mg/L | 47.2 ± 1.8 µM |  |  | CCN(CC)CCOc1ccc(-c2nc3ccc(Cl)cc3[nH]2)cc1 [Compound 15, 2-(4-(6-Chloro-1H-benzo[d]imidazol-2-yl)phenoxy)-N,N-diethylethan-1-amine]
> 256 mg/L | > 100 µM | > 100 µM | > 100 µM | > 100 µM | > 256 mg/L | > 100 µM | > 256 mg/L | > 256 mg/L | > 100 µM |  |  | O=C(COc1ccc(-c2nc3ccccc3[nH]2)cc1)N1CCOCC1 [Compound 14, 2-(4-(1H-Benzo[d]imidazol-2-yl)phenoxy)-1-morpholinoethan-1-one]
 | 51.9 ± 5.9 µM | 39.1 ± 2.1 µM | 27.6 ± 3.3 µM | 44.1 ± 5.3 µM |  | 37.2 ± 4.3 µM |  |  | 61.1 ± 0.7 µM |  |  | CCN(CC)CCOc1ccc(-c2nc3ccc(F)cc3[nH]2)cc1 [Compound 18, N,N-Diethyl-2-(4-(6-fluoro-1H-benzo[d]imidazol-2-yl)phenoxy)ethan-1-amine]
 | > 100 µM | > 100 µM | > 100 µM | > 100 µM |  | > 100 µM |  |  | > 100 µM |  |  | Fc1cc(-c2nc3ccccc3[nH]2)ccc1OCCN1CCOCC1 [Compound 21, 4-(2-(4-(1H-Benzo[d]imidazol-2-yl)-2-fluorophenoxy)ethyl)morpholine]
> 256 mg/L | 33.8 ± 3.3 µM | 35.4 ± 2.7 µM | 19.1 ± 1.8 µM | 51.5 ± 0.1 µM | > 256 mg/L | 35.9 ± 1.3 µM | > 256 mg/L | > 256 mg/L | 49.5 ± 0.4 µM | scored best in the binding assay |  | CCN(CC)CCOc1ccc(-c2nc3ccc(F)cc3[nH]2)cc1F [Compound 26, N,N-Diethyl-2-(2-fluoro-4-(6-fluoro-1H-benzo[d]imidazol-2-yl)phenoxy)ethan-1-amine]
> 256 mg/L | 46.4 ± 1.3 µM | 47.7 ± 3.2 µM | 38.2 ± 4.5 µM | ≥ 65.1 µM | > 256 mg/L | 52.4 ± 1.3 µM | > 256 mg/L | > 256 mg/L | > 100 µM |  |  | CCN(CC)CCOc1ccc(-c2nc3ccccc3[nH]2)cc1 [Compound 12, 2-(4-(1H-Benzo[d]imidazol-2-yl)phenoxy)-N,N-diethylethan-1-amine]
> 256 mg/L | 65.1 ± 2.8 µM | 47 ± 4.3 µM | 29.6 ± 1.9 µM | > 100 µM | > 256 mg/L | > 100 µM | > 256 mg/L | > 256 mg/L | > 100 µM |  |  | Fc1ccc2nc(-c3ccc(OCc4cn(CCN5CCOCC5)nn4)c(F)c3)[nH]c2c1 [Compound 33, 4-(2-(4-((2-Fluoro-4-(6-fluoro-1H-benzo[d]imidazol-2-yl)phenoxy)methyl)-1H-1,2,3-triazol-1-yl)ethyl)morpholine]
> 256 mg/L | ≥ 98.1 µM | > 100 µM | > 100 µM | > 100 µM | > 256 mg/L | > 100 µM | > 256 mg/L | > 256 mg/L | > 100 µM |  |  | Clc1ccc2nc(-c3ccc(OCc4cn(CCN5CCOCC5)nn4)cc3)[nH]c2c1 [Compound 29, 4-(2-(4-((4-(6-Chloro-1H-benzo[d]imidazol-2-yl)phenoxy)methyl)-1H-1,2,3-triazol-1-yl)ethyl)morpholine]
 | 0.8 ± 0.2 µM | 3.4 ± 0.9 µM | 4 ± 1.3 µM | 0.03 µM |  | 6.1 ± 1.1 µM |  |  | 3.7 ± 0.3 µM |  |  | COc1cc([C@@H]2c3cc4c(cc3[C@@H](O[C@@H]3O[C@@H]5CO[C@@H](C)O[C@H]5[C@H](O)[C@H]3O)[C@H]3COC(=O)[C@H]23)OCO4)cc(OC)c1O [Etoposide, reference compound]
> 256 mg/L | 54.2 ± 4.1 µM | 42.1 ± 3.7 µM | 79.8 ± 1.3 µM | > 100 µM | > 256 mg/L | > 100 µM | > 256 mg/L | > 256 mg/L | > 100 µM |  | 37.3 to 79.8 µM | c1ccc2[nH]c(-c3ccc(OCCN4CCOCC4)cc3)nc2c1 [Compound 13, 4-(2-(4-(1H-Benzo[d]imidazol-2-yl)phenoxy)ethyl)morpholine]
 | > 100 µM | > 100 µM | > 100 µM | > 100 µM |  | > 100 µM |  |  | > 100 µM | exhibit clear intercalating properties |  | O=C(COc1ccc(-c2nc3ccccc3[nH]2)cc1F)N1CCOCC1 [Compound 22, 2-(4-(1H-Benzo[d]imidazol-2-yl)-2-fluorophenoxy)-1-morpholinoethan-1-one]
> 256 mg/L | ≥ 60.6 µM | 58.8 ± 1.9 µM | > 100 µM | > 100 µM | > 256 mg/L | 46.9 ± 4.4 µM | > 256 mg/L | > 256 mg/L | > 100 µM |  |  | Fc1ccc2nc(-c3ccc(OCc4cn(CCN5CCOCC5)nn4)cc3)[nH]c2c1 [Compound 30, 4-(2-(4-((4-(6-Fluoro-1H-benzo[d]imidazol-2-yl)phenoxy)methyl)-1H-1,2,3-triazol-1-yl)ethyl)morpholine]
 | > 100 µM | ≥ 69.1 µM | > 100 µM | > 100 µM |  | > 100 µM |  |  | > 100 µM |  | 37.3 to 79.8 µM | Fc1ccc2nc(-c3ccc(OCCN4CCOCC4)cc3)[nH]c2c1 [Compound 19, 4-(2-(4-(6-Fluoro-1H-benzo[d]imidazol-2-yl)phenoxy)ethyl)morpholine]
> 256 mg/L | > 100 µM | 54.9 ± 5.1 µM | > 100 µM | > 100 µM | > 256 mg/L | > 100 µM | > 256 mg/L | > 256 mg/L | > 100 µM |  |  | Fc1cc(-c2nc3ccc(Cl)cc3[nH]2)ccc1OCc1cn(CCN2CCOCC2)nn1 [Compound 32, 4-(2-(4-((4-(6-Chloro-1H-benzo[d]imidazol-2-yl)-2-fluorophenoxy)methyl)-1H-1,2,3-triazol-1-yl)ethyl)morpholine]
> 256 mg/L | ≥ 70 µM | 47.2 ± 0.4 µM | ≥ 88 µM | > 100 µM | > 256 mg/L | > 100 µM | 256 mg/L (≈ 633 µM) | > 256 mg/L | > 100 µM |  |  | c1ccc2[nH]c(-c3ccc(OCc4cn(CCN5CCOCC5)nn4)cc3)nc2c1 [Compound 28, 4-(2-(4-((4-(1H-Benzo[d]imidazol-2-yl)phenoxy)methyl)-1H-1,2,3-triazol-1-yl)ethyl)morpholine]
> 256 mg/L |  |  |  |  | 0.5 mg/L (≈ 1.51 µM) |  | < 0.125 mg/L | 0.5 mg/L (≈ 1.51 µM) |  |  |  | O=C(O)c1cn(C2CC2)c2cc(N3CCNCC3)c(F)cc2c1=O [CIP, ciprofloxacin, reference compound]
256 mg/L (≈ 468 µM) |  |  |  |  | 64 mg/L (≈ 117 µM) |  | 0.5 mg/L (≈ 0.915 µM) | 2 mg/L (≈ 3.66 µM) |  |  |  | CC(C)(O/N=C(\C(=O)N[C@@H]1C(=O)N2C(C(=O)[O-])=C(C[n+]3ccccc3)CS[C@H]12)c1csc(N)n1)C(=O)O [CAZ, ceftazidime, reference compound]
 | > 100 µM | > 100 µM | > 100 µM | > 100 µM |  | > 100 µM |  |  | > 100 µM |  |  | O=C(COc1ccc(-c2nc3ccc(F)cc3[nH]2)cc1)N1CCOCC1 [Compound 20, 2-(4-(6-Fluoro-1H-benzo[d]imidazol-2-yl)phenoxy)-1-morpholinoethan-1-one]
> 256 mg/L | 66.1 ± 4 µM | 40.6 ± 2.5 µM | 73 ± 3 µM | > 100 µM | > 256 mg/L | > 100 µM | > 256 mg/L | > 256 mg/L | > 100 µM |  |  | Fc1cc(-c2nc3ccccc3[nH]2)ccc1OCc1cn(CCN2CCOCC2)nn1 [Compound 31, 4-(2-(4-((4-(1H-Benzo[d]imidazol-2-yl)-2-fluorophenoxy)methyl)-1H-1,2,3-triazol-1-yl)ethyl)morpholine]
